Measurements as given in ChEMBL document CHEMBL5329154, “Novel 1,2,4-oxadiazole compounds as PPAR-α ligand agonists: a new strategy for the design of antitumour compounds” (RSC Med Chem, 2023).

Experiments:
[1] = Cytotoxicity against human WPMY-1 cells assessed as reduction in cell viability incubated for 72 hrs under normoxic condition by SRB assay; format: toxicity, cell-based
Summary of the method: (§1)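 Cells in DMEM with 2 mM L-glutamine, 10% FBS, penicillin and streptomycin at 37 °C, 5% CO2. Tumour cells (A498, DU-145) kept at hypoxia (1% O2); non-tumour cells (RPTEC, WPMY-1) at normoxia (20–21% O2). Seeded 2 × 10^4 cells/well, grown 12 h, then dosed 72 h at 0.20–100 μM (ten twofold steps, 0.5% DMSO). Fixed in cold 10% TCA, stained with 0.4% SRB, dye solubilised in 10 mM Tris, OD read at 540 nm. CC50 from non-linear regression.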

[2] = Cytotoxicity against human RPTEC assessed as reduction in cell viability incubated for 72 hrs under normoxic condition by SRB assay; format: toxicity, cell-based; conditions: RPTEC cells; summary of the method: as §1
[3] = test system: DU-145; assay: Cytotoxicity against human DU-145 cells assessed as reduction in cell viability incubated for 72 hrs under hypoxic condition by SRB assay; format: functional; summary of the method: as §1
[4] = test system: A498; assay: Cytotoxicity against human A498 cells assessed as reduction in cell viability incubated for 72 hrs under hypoxic condition by SRB assay; format: functional; summary of the method: as §1
[5] = molecular target: T1, Peroxisome proliferator-activated receptor alpha (Homo sapiens, UniProt Q07869); assay: Agonist activity at GAL4-tagged PPARalpha in human A498 cells assessed as transcriptional activation incubated for 72 hrs under hypoxic condition by luciferase assay; format: cell-based
T1 sequence (Q07869 whole entry): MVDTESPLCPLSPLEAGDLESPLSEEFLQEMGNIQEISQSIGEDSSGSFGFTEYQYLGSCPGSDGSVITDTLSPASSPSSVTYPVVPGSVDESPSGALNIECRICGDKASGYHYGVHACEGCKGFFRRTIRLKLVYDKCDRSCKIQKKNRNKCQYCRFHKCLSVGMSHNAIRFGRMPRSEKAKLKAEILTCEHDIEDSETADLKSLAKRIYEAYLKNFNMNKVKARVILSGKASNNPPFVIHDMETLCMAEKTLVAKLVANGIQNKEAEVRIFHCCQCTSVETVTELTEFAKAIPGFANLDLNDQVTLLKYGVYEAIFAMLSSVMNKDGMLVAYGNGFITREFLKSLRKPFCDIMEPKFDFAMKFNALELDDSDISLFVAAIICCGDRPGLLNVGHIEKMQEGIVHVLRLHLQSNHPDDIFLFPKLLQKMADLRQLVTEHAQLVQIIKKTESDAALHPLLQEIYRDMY

[6] = molecular target: T1, Peroxisome proliferator-activated receptor alpha; assay: Agonist activity at GAL4-tagged PPARalpha in human DU-145 cells assessed as transcriptional activation incubated for 72 hrs under hypoxic condition by luciferase assay; format: cell-based
[7] = molecular target: T1, Peroxisome proliferator-activated receptor alpha; assay: Agonist activity at GAL4-tagged PPARalpha in human WPMY-1 cells assessed as transcriptional activation incubated for 72 hrs under normoxic condition by luciferase assay; format: cell-based
[8] = molecular target: T1, Peroxisome proliferator-activated receptor alpha; assay: Agonist activity at GAL4-tagged PPARalpha in human RPTEC assessed as transcriptional activation incubated for 72 hrs under normoxic condition by luciferase assay; format: cell-based

EC50 [5] [µM]	EC50 [6] [µM]	EC50 [7] [µM]	EC50 [8] [µM]	SMILES	CC50 at 72 h [1] [µM]	CC50 at 72 h [2] [µM]	CC50 [3] [µM]	CC50 [4] [µM]
–	–	–	–	c1cncc(-c2noc(-c3ccsc3)n2)c1	71.1	63.3	1.57	1.32
–	–	–	–	c1cncc(-c2noc(-c3cc[nH]c3)n2)c1	96.9	92	3.97	2.52
–	–	–	–	c1cncc(-c2noc(C3CCCC3)n2)c1	96.4	84.4	2.81	1.79
–	–	–	–	CCCCCc1nc(-c2cccnc2)no1	92.7	81.7	1.93	1.66
–	–	–	–	c1cncc(-c2noc(-c3ncsn3)n2)c1	53.7	45.5	2.79	2.2
0.47	1.5	0.73	0.21	C1=CC(c2nc(-c3cccnc3)no2)CC1 (stereo unspecified)	88	74.8	1.81	1.53
–	–	–	–	C1=CC(c2nc(-c3cccnc3)no2)=CC1	78.6	66.7	1.63	1.37
–	–	–	–	Cn1ccc(-c2nc(-c3cccnc3)no2)c1	91.8	87.2	3.46	2.01
–	–	–	–	c1cncc(-c2noc(-c3nnon3)n2)c1	70.1	61.2	2.63	2.64
–	–	–	–	c1cncc(-c2noc(-c3nc[nH]n3)n2)c1	98.1	93.6	5.73	3.91
–	–	–	–	Cc1cccc(Nc2cc(Cl)nc(CSC(=O)O)n2)c1C	62.9	54.1	3.21	2.94
–	–	–	–	Cn1cnc(-c2nc(-c3cccnc3)no2)n1	94.9	90.9	6.82	4.83
–	–	–	–	Cn1nnc(-c2nc(-c3cccnc3)no2)n1	93.4	89	5.14	3.42
–	–	–	–	C1=C(c2nc(-c3cccnc3)no2)CCC1	81.3	68.4	1.68	1.39
–	–	–	–	c1cncc(-c2noc(-c3nnsn3)n2)c1	46.7	38.7	1.45	1.21
–	–	–	–	c1cncc(-c2noc(-c3ncon3)n2)c1	77.7	67.5	3.43	3.76
–	–	–	–	c1cncc(-c2noc(-c3nn[nH]n3)n2)c1	99.2	95.2	7.49	5.28
–	–	–	–	c1cncc(-c2noc(-c3ccoc3)n2)c1	62.5	54.8	1.83	1.52
